The list is not random: actives were taken first. Their share in the collection is about 2.5%.
ABHD4 inh – ABHD4 inhibitors, primary screen, biochemical, fluorescence polarization, mouse | 370,000 tested, 0.54% active | inhibition, % at 8.92 µM | purified mABHD4, FP-Rh probe fluorescence polarization | (Lyso)-N-acylphosphatidylethanolamine lipase (Mus musculus), Q8VD66;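 active = inhibition exceeding the mean over every tested compound plus 3 SD, cut at about 30% in these data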;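 note: 0% = plate median of compound wells and 100% = S159A mutant with DMSO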
Target sequence (Q8VD66 whole entry, looked up): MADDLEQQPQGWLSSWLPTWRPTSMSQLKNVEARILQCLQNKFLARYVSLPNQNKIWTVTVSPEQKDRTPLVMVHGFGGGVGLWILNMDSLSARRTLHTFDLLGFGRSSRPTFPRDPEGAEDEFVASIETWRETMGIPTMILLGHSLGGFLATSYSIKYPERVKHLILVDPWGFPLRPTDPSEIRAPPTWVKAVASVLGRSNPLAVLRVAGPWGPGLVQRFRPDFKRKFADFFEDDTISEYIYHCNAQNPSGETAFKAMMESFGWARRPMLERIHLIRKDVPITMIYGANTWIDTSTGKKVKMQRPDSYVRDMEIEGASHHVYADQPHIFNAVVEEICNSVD
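system = mouse ABHD4 enzyme, wild type | medium = HEPES pH 7.0, NaCl, Pluronic buffer | also added = FP-Rh probe | incubation = Enzyme–compound pre-incubation 45 min, then probe 60 min, both 25 °C | technique = fluorescence polarization, excitation 525 nm, emission 598 nm, BODIPY TMR filters | controls = S159A mutant high control, sample median low control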
PRMT1 inh – PRMT1 methyltransferase inhibitors, primary screen, biochemical, fluorescence polarization; Protein arginine N-methyltransferase 1 (Homo sapiens), Q99873; recombinant PRMT1, activity-based probe fluorescence polarization; inhibition, % at 2.79 µM; 370,000 tested, 1.3% active;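 active = inhibition above about 21% made by adding two undisclosed values, limit read from the data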
Target sequence (Q99873 whole entry, looked up): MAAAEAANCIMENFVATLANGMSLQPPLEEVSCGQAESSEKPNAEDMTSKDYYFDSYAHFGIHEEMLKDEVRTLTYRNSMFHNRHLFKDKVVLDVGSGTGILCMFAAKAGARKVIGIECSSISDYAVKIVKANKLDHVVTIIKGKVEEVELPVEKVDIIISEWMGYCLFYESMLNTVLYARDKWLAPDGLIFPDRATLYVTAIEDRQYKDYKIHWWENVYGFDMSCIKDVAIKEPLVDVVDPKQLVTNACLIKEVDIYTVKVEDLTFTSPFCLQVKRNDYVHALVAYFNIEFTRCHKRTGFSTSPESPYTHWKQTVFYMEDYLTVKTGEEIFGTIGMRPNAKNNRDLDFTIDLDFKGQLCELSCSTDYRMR
TCR-CD3 inh – inhibitors of human TCR-CD3 interaction, primary screen, biochemical, fluorescence, TAMRA-labeled TCR probe; inhibition, % at 9.4 µM; T-cell receptor (TCR); AID 651800, 2012; 360,000 tested, 0.37% active; in the data active = inhibition above about 19%;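 note: recombinant mutant TCR 2C K166C tagged with TAMRA read by polarization; 0% = receptor in buffer alone and 100% = receptor with positive control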
HTRA1 inh – HTRA1 serine protease inhibitors, primary screen, biochemical, fluorescence polarization, HTS. recombinant HTRA1, FP-rhodamine activity-based probe. inhibition, % at 5.96 µM. 340,000 tested, 0.5% active. AID 504803, 2011; in the data active = inhibition above about 36%;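 note: 0% = enzyme with DMSO and 100% = wells lacking enzyme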
SIAE primary – human SIAE inhibitors, primary screen, biochemical, fluorescence polarization, FP-Rh probe, 1536-well HTS | Sialate O-acetylesterase (Homo sapiens), Q9HAT2 | SIAE FP-Rh probe binding | inhibition, % at 9.66 µM | 370,000 tested, 0.69% active;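 active = inhibition above a cutoff: mean of compounds within the control limits plus 3 SD of those, cut at about 17% in these data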;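 note: 0% = plate median of compound wells and 100% = probe without SIAE protein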
HTRA1 inh conf – HTRA1 protease inhibitors, retest, confirmation, biochemical, fluorescence polarization; shares compounds with HTRA1 inh; recombinant HTRA1, FP-rhodamine activity-based probe; inhibition, % at 5.96 µM; 1,600 tested, 66% active; AID 540248, 2011;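 active = mean inhibition over three repeats above a set limit taken from the earlier primary screen, cut at about 37% in these data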;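 note: 0% = HTRA1 with DMSO and 100% = wells lacking HTRA1; inhibitors block probe binding so polarization drops and inhibition rises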
* marks the source's active call; other numbers are inactive results; . = no result given.

SMILES	ABHD4 inh	PRMT1 inh	TCR-CD3 inh	HTRA1 inh	SIAE primary	HTRA1 inh conf
Cc1cccc(NC2=Nc3ccccc3N3C2=Nc2c(c(C)nn2-c2ccccc2)C3c2ccc(O)c(O)c2)c1 (stereo unspecified)	-8.5	3.6	5.2	55.3*	-17.1	56.2*
Oc1ccc(CNc2ccc(C(F)(F)F)cc2F)c2cccnc12	1.3	10.2	.	.	4.4	.
c1ccc(-c2nc3cc4ccccc4cc3[nH]2)nc1	7.3	-2.5	-0.9	55.1*	15.0	60.1*
O=C(COc1ccccc1C(=O)N/N=C\c1ccc(O)c(O)c1)N/N=C/c1ccc(O)c(O)c1	.	.	.	47.2*	.	58.6*
COC(=O)C1CN(Cc2ccccc2)CCS(=O)(=O)N1Cc1ccc(C)cc1 (stereo unspecified)	-6.6	3.7	.	.	1.6	.
Cc1cccc2sc(NNC(=O)c3ccc(S(=O)(=O)N4CCCC(C)C4)cc3)nc12 (stereo unspecified)	20.7	4.4	-2.9	45.1*	15.6	41.4*
N#CC1=C(N)N(c2ccc(Br)cc2)C2=C(C(=O)CCC2)C1c1cccnc1 (stereo unspecified)	15.4	8.2	-1.9	46.0*	5.1	-0.8
O=C(NC(=S)NCc1ccccc1)c1ccccc1F	-7.3	3.5	-2.8	-14.0	-11.5	.
Cc1ccc2c(c1)c1c(n2CC(O)Cn2ccnc2C)C(=O)CCC1 (stereo unspecified)	-1.6	0.9	-2.7	-1.6	-0.1	.
O=C(O)c1cccc(Cn2c(Cl)c(/C=N/NC(=O)c3cc4ccccc4cc3O)sc2=O)c1	-36.3	8.2	11.8	49.7*	-32.2	55.2*
CC(C)(C)N1Cc2nnn(CC3CCCCC3)c2-c2ccccc2S1(=O)=O	0.4	-0.3	.	.	-2.9	.
COc1ccc(Nc2ccccc2N)cc1	17.2	13.7	-6.0	-5.9	-38.8	.
COCCCNC(=S)N/N=C/c1ccc(O)cc1	5.1	-1.2	2.4	-3.7	4.6	.
Cc1cc(NC(=O)c2ccc(NS(=O)(=O)c3ccccc3F)cc2)no1	-4.5	3.3	.	.	2.9	.
CC(=O)C(C(C)=O)c1c(Cl)c(O)c(O)c2c(C(=O)c3ccccc3)coc12	42.7*	78.6*	-1.9	65.5*	-1.3	82.2*
Cc1ccc(-n2nc(-c3ccco3)cc2C(=O)O)cc1	5.1	13.6	7.2	9.6	-0.9	.
CCCC(=O)NC(c1ccc(C(C)C)cc1)c1ccc2cccnc2c1O (stereo unspecified)	12.0	1.7	-2.5	52.0*	9.9	54.3*
CCCC(=O)NC(c1ccccc1Cl)c1ccc2cccnc2c1O (stereo unspecified)	7.2	1.9	-5.4	37.8*	14.9	39.8*
COc1cc(NC(C)CCc2ccccc2)cc(OC)c1OC (stereo unspecified)	18.4	3.5	-0.9	39.5*	10.0	27.4
COc1cc(O)c2c(=O)c3c(O)ccc(O)c3oc2c1	28.4	-0.4	5.8	54.7*	4.0	0.3
O=C(N/N=C/c1ccc(Sc2ccccn2)o1)c1cc2ccccc2cc1O	.	.	.	59.8*	.	48.8*
NS(=O)(=O)c1ccc(CCNC(=O)CCC(=O)c2cccs2)cc1	-3.2	3.7	-5.1	-6.4	-3.3	.
CCOc1ccc(-n2c(COc3ccc(C)cc3)nnc2SCC(=O)Nc2ccc(F)c(F)c2)cc1	-5.2	0.3	.	.	-3.3	.
CCOC(=O)CC[C@@H]1CC[C@]2(CCCN(C(=O)C3CCCCC3)C2)O1	0.4	0.1	.	.	4.1	.
C=CCN1CCc2c(cc(O)c(O)c2Cl)C(c2ccccc2)C1 (stereo unspecified)	13.6	1.5	-1.9	42.6*	-1.3	69.8*
SMILES	ABHD4 inh	PRMT1 inh	TCR-CD3 inh	HTRA1 inh	SIAE primary	HTRA1 inh conf
Oc1ccc(Br)cc1CNc1cccc2cccnc12	20.9	-2.3	-4.7	45.0*	12.8	7.7
Oc1c(C(c2ccccn2)N2CCCCC2)cc(Cl)c2cccnc12 (stereo unspecified)	6.0	-3.6	-0.5	52.6*	3.6	54.8*
C[C@H]1[C@H](NC(=O)c2ccc(Cl)c(C(F)(F)F)c2)CC[C@@]23CCCN2C(=O)CCC[C@@H]13	0.0	-0.4	.	.	0.5	.
O=C1CSC(=S)N1/N=C/c1c(F)cccc1F	7.0	17.2	-0.1	0.3	2.4	.
CC(Cl)C(=O)N1CCC(C(=O)NCC2COc3ccccc3O2)CC1 (stereo unspecified)	3.4	9.4	.	.	-2.3	.
COc1ccc2c(c1)-c1c(ssc1=S)C(C)(C)N2	22.9	9.7	-2.4	37.5*	7.3	37.2*
Nc1c(Cl)ncnc1N/N=C/c1ccc2ccccc2n1	27.3	3.4	4.0	79.4*	5.2	72.0*
O=C1CCCC2=C1C1(CCCC1)N=C(Nc1nc3cc(Br)ccc3o1)N2	1.8	3.5	.	.	-4.2	.
O=[N+]([O-])c1cccc(/C=N/n2cnnc2)c1O	2.5	-1.4	0.1	0.5	1.7	.
Oc1[nH]c2ccccc2c1N=Nc1nc(Nc2ccccc2)nc(N2CCOCC2)n1	-2.8	-5.6	-5.1	-11.3	-10.8	.
Cc1cc(C)c(O)c(CN(C)Cc2cc(Cl)cc(Cl)c2O)c1	5.4	2.4	-9.9	62.5*	9.0	55.1*
O=C1C(Nc2ccccc2)=C/C(=N/S(=O)(=O)c2cccs2)c2ccccc21	.	.	.	63.4*	.	62.1*
CCC(C)N(C(=O)CSc1nnc(-c2cc(OC)c(OC)c(OC)c2)o1)C(C)CC (stereo unspecified)	-3.0	1.0	.	.	6.7	.
O=C(COC(=O)c1ccc([N+](=O)[O-])s1)Nc1ncc(C(F)(F)F)cc1Cl	3.1	9.1	7.6	37.7*	-1.2	63.1*
O=C(O)C1Nc2ccc(Br)cc2C2C=CCC12 (stereo unspecified)	.	.	.	74.7*	.	68.8*
O=C1c2ccc3c4c(ccc(c24)C(=O)N1c1ccc2ccccc2c1)CC3	-5.4	-2.8	3.9	2.3	-9.0	.
C#CCN1CC(N(C)CCCO)CS1(=O)=O (stereo unspecified)	2.5	-2.6	.	.	2.8	.
COc1ccc(CN2C(=O)CCCC2(C)c2nnnn2-c2c(C)cccc2C)cc1OC (stereo unspecified)	1.5	0.5	.	.	-1.6	.
O=C(NC1CCCCC1)C(c1ccc(O)c(O)c1)N(C(=O)Cn1nnc2ccccc21)c1cccc(O)c1 (stereo unspecified)	14.3	4.4	5.3	47.5*	1.4	49.2*
CCN1C[C@@H]2[C@@H]3C(=O)N(C)C(=O)[C@@H]3[C@](Cc3ccccc3)(C1=O)N2C(=O)c1ccc(C)cc1	1.4	1.0	-0.4	-0.1	-2.7	.
COc1cc(/C=N/Nc2cccc(C)c2)cc(Br)c1O	11.5	9.1	-6.0	37.6*	15.3	30.3
Fc1c(F)c(F)c(N/N=C/c2c[nH]c3ccccc23)c(F)c1F	14.7	7.4	-5.6	42.7*	13.4	41.6*
COc1ccc(C(=O)CC(=O)c2ccc(C(C)(C)C)cc2)cc1	-8.0	3.7	-1.5	4.5	-1.2	.
CC(C)(C)c1ccc(C(=O)NC(=S)NNC(=O)c2cccs2)cc1	9.7	2.2	-1.6	15.1	5.4	.
CC1(OC(=O)C2CCCC2)C(=O)C=C2C=C(c3ccsc3)N(c3ccccc3)C=C2C1=O (stereo unspecified)	19.7	6.8	-3.1	39.3*	5.6	32.5

Compound activity deposited in PubChem BioAssay by The Scripps Research Institute Molecular Screening Center.
